Consider two compounds from article PMC3000598 (Phytochemistry letters, 2008).

Assay [1] deals with 5-LOX catalyzed LTB4 formation. Description: In vitro assay for leukotriene. In kind it is cell-based. Particulars: Homo sapiens, Leukocyte, 10 min, read-out: IC50 5-LOX mediated LTB4 formation. An outline of the steps:
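Human venous-blood polymorphonuclear leukocytes isolated by sedimentation rate and lysis tolerance; viability checked by 0.4% trypan blue. Cells (4500 cells/mL) were incubated with the ethanol-dissolved test compound, CaCl2, A23187 and arachidonic acid for 10 min at 37 °C with shaking. The reaction was stopped with 10% HCO2H, and LTB4 was measured by competitive EIA.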

Another assay relates to 5-LOX. Particulars: cellular as well as cell-free assays; ref Albert et al. (2002); cited from earlier work.
The subject of the next assay is COX-1. Particulars: cellular as well as cell-free assays; ref Albert et al. (2002); cited from earlier work.

As a reminder, the IC50 is the concentration that gives 50% inhibition. For `CC(c1cc2ccccc2s1)N(O)C(N)=O` (stereo not drawn) [Zileuton], in assay [1], the IC50 was 5 µM.

Turning to `CC(C)=CCC[C@]1(C)[C@@H](CC=C(C)C)C[C@@]2(CC=C(C)C)C(=O)[C@]1(C(=O)C(C)C)C(=O)C(CC=C(C)C)=C2O` [hyperforin], the 5-LOX inhibition result in the assay on 5-LOX is “dual COX-1/5-LOX inhibitor”. Besides, in the assay on COX-1, the COX-1 inhibition entry is “dual COX-1/5-LOX inhibitor”.
